Data on seven molecules can be found in PMC11310838 (RSC Advances, 2024).

One experiment has as its system HCT116 cell line. Description: Sulforhodamine B. The following applies: for inhibition at 100 µM: read-out: Percentage of cell growth inhibition at [100 μM] HCT116. The class given is cell-based, human. Put shortly:
(§1)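 Carcinoma lines came from the National Cancer Institute, Cairo, and were grown as monolayers in DMEM with 10% FBS and 1% penicillin–streptomycin. Final DMSO was ≤0.1% (v/v). Cells were treated for 48 h either at a single 100 μM dose (% growth inhibition) or at 0, 6.25, 12.5, 25 and 50 μM. SRB staining was read at 570 nm as % viability. IC50 came from dose–response curve fitting.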

Another experiment has as its system HEPG2 cell line. The experiment is described as follows: Sulforhodamine B. To be noted: for IC50: read-out: IC50 (μM) ± SD HEPG2; for inhibition at 100 µM: read-out: Percentage of cell growth inhibition at [100 μM] HEPG2. The class given is cell-based, human. In a few lines:
as §1

The test system of a further experiment is MCF7 cell line. Description: Sulforhodamine B. The class given is cell-based, human. To be noted: for IC50: read-out: IC50 (μM) ± SD MCF7; for inhibition at 100 µM: read-out: Percentage of cell growth inhibition at [100 μM] MCF7. Put shortly:
as §1

Experiment [1] relates to HDF cell line (Human Dermal Fibroblasts). The experiment is described as follows: Sulforhodamine B. The class given is cell-based. The following applies: 48 h; for inhibition at 100 µM: Homo sapiens, HDF, read-out: Percentage of cell growth inhibition at [100 μM] HDF. In a few lines:
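Normal human dermal fibroblasts came from the National Cancer Institute, Cairo. Final DMSO was ≤0.1% (v/v). Cells were exposed to the test compound at a single 100 μM dose for 48 h. Growth inhibition was measured by the sulforhodamine-B method, with absorbance read at 570 nm and expressed as percentage of cell viability.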

In the next experiment the target is EGFR kinase (Homo sapiens, UniProt P00533). The experiment is described as follows: EGFR kinase inhibitory assay. To be noted: for % of EGFR inhibition: concentration not given, average of three replicates. The class given is biochemical.
In experiment [2] the test system is cancer cell lines (HCT116, HEPG2, MCF7). The experiment is described as follows: SRB single-dose screen, summary over cancer cell lines. It is filed as cell-based. To be noted: Homo sapiens, 48 h, read-out: percentage of cell growth inhibition on the cancer cell lines. In a few lines:
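Human carcinoma lines grown as monolayers in DMEM with 10% FBS and 1% penicillin–streptomycin. Each test compound was applied once at 100 μM for 48 h, with final DMSO at most 0.1% (v/v) in control and treated wells. Growth was measured by sulforhodamine-B staining, with OD read at 570 nm. Percentage growth inhibition was calculated from viability relative to the untreated control.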

Experiment [3] relates to HCT-116 cells. The experiment is described as follows: Annexin V/PI staining flow cytometry. It is filed as cell-based, human. To be noted: HCT-116, treated at IC50 = 8.5 μM, 48 h. (In general: Flow cytometry measures light scatter and fluorescence of single cells or particles in a stream.)
In experiment [4] the test system is HCT-116 cells. The experiment is described as follows: DNA content-flow cytometry cell cycle analysis. The class given is cell-based, human. To be noted: HCT-116, treated at IC50 = 8.5 μM, 48 h; control 3.77%.
In experiment [5] the test system is HCT-116 cells. The experiment is described as follows: RT-PCR of apoptosis-related genes. The class given is cell-based, human. To be noted: HCT-116, IC50 = 8.5 μM, 48 h, untreated control = 1. Put shortly: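 HCT-116 cells were exposed to the test compound for 48 h, alongside untreated cells. Relative expression of apoptosis-related genes was measured by real-time PCR. Ct values were normalised to β-actin, and untreated control was set to fold change = 1. Data are the mean ± SD of 3 independent runs.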

The mark [6] stands for this setting: Homo sapiens, HCT-116, 48 h, read-out: IC50 (μM) ± SD HCT116, 48 h treatment, SRB.
Setting [7] is: read-out: IC50 (μM) ± SD HCT116, 48 h treatment, SRB.
The mark [8] stands for this setting: single dose 100 μM, 48 h, SRB, mean ± SD.

Molecules are shown by their SMILES. Where two headings read alike, the source gives them in different places.

Sequence of EGFR kinase (P00533 25-1210): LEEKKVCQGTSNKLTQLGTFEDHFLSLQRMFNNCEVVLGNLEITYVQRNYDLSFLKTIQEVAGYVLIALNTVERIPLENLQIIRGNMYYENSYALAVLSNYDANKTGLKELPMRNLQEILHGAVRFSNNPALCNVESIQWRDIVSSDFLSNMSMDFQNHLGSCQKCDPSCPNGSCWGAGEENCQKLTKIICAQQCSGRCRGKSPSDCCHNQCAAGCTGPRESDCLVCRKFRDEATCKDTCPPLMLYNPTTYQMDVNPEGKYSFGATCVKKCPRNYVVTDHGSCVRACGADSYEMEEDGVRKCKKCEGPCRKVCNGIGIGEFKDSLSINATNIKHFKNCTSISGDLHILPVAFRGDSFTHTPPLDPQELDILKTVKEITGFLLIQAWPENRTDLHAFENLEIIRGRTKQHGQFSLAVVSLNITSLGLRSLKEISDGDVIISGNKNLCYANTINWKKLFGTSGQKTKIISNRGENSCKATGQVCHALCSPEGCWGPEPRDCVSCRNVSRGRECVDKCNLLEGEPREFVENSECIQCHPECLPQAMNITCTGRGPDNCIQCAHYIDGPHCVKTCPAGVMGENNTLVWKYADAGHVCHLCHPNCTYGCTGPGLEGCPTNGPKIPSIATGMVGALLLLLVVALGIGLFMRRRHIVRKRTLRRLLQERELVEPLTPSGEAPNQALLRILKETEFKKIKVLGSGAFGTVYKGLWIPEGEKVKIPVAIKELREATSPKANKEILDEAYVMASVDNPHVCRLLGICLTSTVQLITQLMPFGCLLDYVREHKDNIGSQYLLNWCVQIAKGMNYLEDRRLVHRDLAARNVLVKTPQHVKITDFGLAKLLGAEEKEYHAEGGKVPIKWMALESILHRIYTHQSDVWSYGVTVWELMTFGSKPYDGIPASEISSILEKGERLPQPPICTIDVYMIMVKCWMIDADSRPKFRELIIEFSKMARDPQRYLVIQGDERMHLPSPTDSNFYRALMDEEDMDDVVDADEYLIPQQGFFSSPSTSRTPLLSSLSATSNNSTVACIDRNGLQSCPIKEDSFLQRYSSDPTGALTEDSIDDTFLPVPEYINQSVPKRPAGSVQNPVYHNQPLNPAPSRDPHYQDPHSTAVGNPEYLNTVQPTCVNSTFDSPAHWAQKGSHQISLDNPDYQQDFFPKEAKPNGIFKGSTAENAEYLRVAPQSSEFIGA

What is called IC50 is the point on the concentration scale where inhibition reaches its midpoint. Broadly, the inhibition is how much of the control response was suppressed. Turning to `NC(=S)NN=Cc1ccccc1OCC(=O)N1CCN(C(=O)COc2ccccc2C=NNC(N)=S)CC1` [Compound 7b, 1,1′-(Piperazine-1,4-diyl)bis(2-(2-(2-carbamothioylhydrazono)methylphenoxy)ethanone)], the IC50 with HCT116 cell line (setting [6]) is 20.7 ± 1.5 µM; with HEPG2 cell line (Homo sapiens, HepG2, 48 h) it was 41.3 ± 3.9 µM; in the experiment with MCF7 cell line (Homo sapiens, MCF7, 48 h), 48.5 ± 4.8 µM; at EGFR kinase, 0.0035 ± 0.0001 µM. Besides, the inhibition at 100 µM with HCT116 cell line (Homo sapiens, HCT-116, 48 h) is 90.1 ± 3.41%; in the experiment with HEPG2 cell line (Homo sapiens, HepG2, 48 h) it was 89.1 ± 2.22%; in the experiment on MCF7 cell line (Homo sapiens, MCF7, 48 h), 88.9 ± 5.46%; in experiment [1], 66.5 ± 11.5%; in experiment [2], over 80%. For the same molecule, on EGFR kinase, the “% of EGFR inhibition” value is recorded as 89.7 ± 2.8%.
With `Cc1nc(NN=Cc2ccc(OCC(=O)N3CCN(C(=O)COc4ccc(C=NNc5nc(C)c(N=Nc6ccccc6)s5)cc4)CC3)cc2)sc1N=Nc1ccccc1` [Compound 9a, 1,1′-(Piperazine-1,4-diyl)bis(2-(4-(((4-methyl-5-(phenylazo)thiazol-2-yl)hydrazono)methyl)-phenoxy)ethanone)], the 50% inhibitory concentration (IC50) in the experiment on HCT116 cell line (setting [6]) was found to be 9.98 ± 2 µM; in the experiment on HEPG2 cell line (Homo sapiens, HepG2, 48 h), 23.8 ± 4 µM; in the experiment on MCF7 cell line (Homo sapiens, MCF7, 48 h), 13.7 ± 2.3 µM; on EGFR kinase, 0.0121 ± 4e-05 µM. The inhibition at 100 µM is 81 ± 3.91% in the experiment with HCT116 cell line (Homo sapiens, HCT-116, 48 h); 74.7 ± 4.49% with HEPG2 cell line (Homo sapiens, HepG2, 48 h); 85.9 ± 5.94% with MCF7 cell line (Homo sapiens, MCF7, 48 h); 18.2 ± 11.5% in [1]; over 80% in [2]. Also, at EGFR kinase, the “% of EGFR inhibition” value is 83.7 ± 1.4%.
As to `Cc1ccc(N=Nc2sc(NN=Cc3ccc(OCC(=O)N4CCN(C(=O)COc5ccc(C=NNc6nc(C)c(N=Nc7ccc(C)cc7)s6)cc5)CC4)cc3)nc2C)cc1` [Compound 9b, 1,1′-(Piperazine-1,4-diyl)bis(2-(4-(((4-methyl-5-(4-tolylazo)thiazol-2-yl)hydrazono)methyl)-phenoxy)ethanone)], the IC50 in the experiment on HCT116 cell line (setting [6]) is 11.5 ± 2.5 µM; in the experiment on HEPG2 cell line (Homo sapiens, HepG2, 48 h), 26.5 ± 2.7 µM; in the experiment on MCF7 cell line (Homo sapiens, MCF7, 48 h), 24.7 ± 3.6 µM; on EGFR kinase, 0.0546 ± 0.0009 µM. The inhibition at 100 µM with HCT116 cell line (Homo sapiens, HCT-116, 48 h) was 85.2 ± 2.11%; in the experiment on HEPG2 cell line (Homo sapiens, HepG2, 48 h), 56.5 ± 4.93%; with MCF7 cell line (Homo sapiens, MCF7, 48 h), 89.5 ± 2.34%; in experiment [1] it was 27.6 ± 25.1%; in experiment [2], over 80%. Besides, the “% of EGFR inhibition” value on EGFR kinase is recorded as 74.8 ± 1.6%.
Take `Cc1nc(NN=Cc2ccc(OCC(=O)N3CCN(C(=O)COc4ccc(C=NNc5nc(C)c(N=Nc6ccc([N+](=O)[O-])cc6)s5)cc4)CC3)cc2)sc1N=Nc1ccc([N+](=O)[O-])cc1` [Compound 9e, 1,1′-(Piperazine-1,4-diyl)bis(2-(4-(((4-methyl-5-(4-nitrophenylazo)thiazol-2-yl)hydrazono)methyl)-phenoxy)ethanone)]: the IC50 in the experiment with HCT116 cell line (setting [6]) came out at 20.4 ± 3.4 µM; with HEPG2 cell line (Homo sapiens, HepG2, 48 h), 32.2 ± 4.5 µM; in the experiment on MCF7 cell line (Homo sapiens, MCF7, 48 h), 22 ± 4.5 µM. Besides, the inhibition at 100 µM is 86.8 ± 2.09% in the experiment on HCT116 cell line (Homo sapiens, HCT-116, 48 h); 77.5 ± 7.73% in the experiment with HEPG2 cell line (Homo sapiens, HepG2, 48 h); 84.6 ± 2.02% with MCF7 cell line (Homo sapiens, MCF7, 48 h); 18.6 ± 32.1% in [1]; over 80% in experiment [2].
With `Cc1nc(NN=Cc2ccccc2OCC(=O)N2CCN(C(=O)COc3ccccc3C=NNc3nc(C)c(N=Nc4ccc(Br)cc4)s3)CC2)sc1N=Nc1ccc(Br)cc1` [Compound 9i, 1,1′-(Piperazine-1,4-diyl)bis(2-(2-(((4-methyl-5-(4-bromophenylazo)thiazol-2-yl)hydrazono)-methyl)phenoxy)ethanone)], the IC50 in the experiment with HCT116 cell line (setting [6]) amounted to 8.5 µM; with HCT116 cell line (setting [7]), 8.51 ± 2.5 µM; in the experiment with HEPG2 cell line (Homo sapiens, HepG2, 48 h), 22 ± 2.9 µM; in the experiment on MCF7 cell line (Homo sapiens, MCF7, 48 h) it was 13 ± 2.8 µM; on EGFR kinase, 0.0012 ± 5e-05 µM. The inhibition at 100 µM in the experiment with HCT116 cell line (Homo sapiens, HCT-116, 48 h) was 89.6 ± 5.3%; with HEPG2 cell line (Homo sapiens, HepG2, 48 h) it was 91 ± 3.56%; with MCF7 cell line (Homo sapiens, MCF7, 48 h) it was 89.9 ± 2.3%; in [1], 71.6 ± 17.3%; in [2], over 80%. Besides, at EGFR kinase, the “% of EGFR inhibition” value came to 97.5 ± 2.1%. For the same molecule, in the experiment with HCT-116 cells [3], the “induction of apoptotic cell death vs untreated control” value was 4.16 fold. For the same molecule, the “induction of necrosis cell death vs untreated control” value in the experiment on HCT-116 cells [3] stood at 4.79 fold. The early apoptosis with HCT-116 cells [3] (control 1.69%) is listed as 0.54%. This molecule also displayed a late apoptosis with HCT-116 cells [3] (control 2.36%) of 16.31%. For the same molecule, the total apoptosis in the experiment with HCT-116 cells [3] (control 4.05%) came out at 16.85%. For the same molecule, in the experiment with HCT-116 cells [4], the “cell population at the P2 phase” value was found to be 51.89%. For the same molecule, in the experiment on HCT-116 cells [5] (downregulated), the “Bcl-2 expression fold change” value worked out at 0.76 fold change. In the experiment on HCT-116 cells [5] (upregulated), this molecule registered a P53 fold change of 10.87 fold change. Besides, in the experiment with HCT-116 cells [5] (upregulated), the “caspase-3 level fold change” value came to 9.87 fold change. Also, the “caspase-8 level fold change” value in the experiment on HCT-116 cells [5] (upregulated) is 7.6 fold change. Besides, in the experiment on HCT-116 cells [5] (upregulated), the “caspase-9 level fold change” value is listed as 11.6 fold change.
On to `O=C(COc1ccc(C=NN=c2sc(-c3ccc(Cl)cc3)nn2-c2ccccc2)cc1)N1CCN(C(=O)COc2ccc(C=NN=c3sc(-c4ccc(Cl)cc4)nn3-c3ccccc3)cc2)CC1` [Compound 13b, 1,1′-(Piperazine-1,4-diyl)bis(2-(4-(((5-(4-chlorophenyl)-3-phenyl-1,3,4-thiadiazol-2(3H)-ylidene)-hydrazono)methyl)phenoxy)ethanone)], for which the IC50 in the experiment with HCT116 cell line (setting [6]) is 18.4 ± 4 µM; in the experiment with HEPG2 cell line (Homo sapiens, HepG2, 48 h), 24.5 ± 4 µM; with MCF7 cell line (Homo sapiens, MCF7, 48 h), 19.4 ± 3 µM. The inhibition at 100 µM was 89.3 ± 2.83% in the experiment with HCT116 cell line (Homo sapiens, HCT-116, 48 h); 85.1 ± 3.16% with HEPG2 cell line (Homo sapiens, HepG2, 48 h); 90.8 ± 1.39% with MCF7 cell line (Homo sapiens, MCF7, 48 h); 79.2 ± 3.71% in [1]; over 80% in [2].
`COc1cccc2c1C(=O)c1c(O)c3c(c(O)c1C2=O)C[C@@](O)(C(=O)CO)C[C@@H]3O[C@H]1C[C@H](N)[C@H](O)[C@H](C)O1` [DOX, reference compound]: the half-inhibitory concentration (IC50) came to 7.7 ± 1.5 µM in the experiment on HCT116 cell line (setting [7]); 8.42 ± 1.7 µM in the experiment with HEPG2 cell line (48 h treatment, SRB); 7.59 ± 1.4 µM in the experiment on MCF7 cell line (48 h treatment, SRB). For the same molecule, the “Percentage of cell growth inhibition at [100 μM] HCT116” value in the experiment with HCT116 cell line (setting [8]) is recorded as 82.77 ± 2.98%. The “Percentage of cell growth inhibition at [100 μM] HEPG2” value with HEPG2 cell line (setting [8]) was determined as 89.09 ± 0.63%. For the same molecule, the “Percentage of cell growth inhibition at [100 μM] MCF7” value with MCF7 cell line (setting [8]) is 86.37 ± 1.82%. The “Percentage of cell growth inhibition at [100 μM] HDF” value in [1] (single dose 100 μM, SRB, normal cells, mean ± SD) was found to be 30.53 ± 9.75%.
